Test results reported in PMC7887132 (Chemistry (Weinheim an der Bergstrasse, Germany), 2020).

Legend:
tyrosine kinases = conditions: previously synthesized and tested; no reference given; cited from earlier work
c-Met = c-Met (Homo sapiens, UniProt P08581); assay: Anti-protein kinase activity, c-Met; format: biochemical; conditions: for IC50: read-out: Anti-protein kinase activity (IC50) c-Met; for percentage of inactivated c-Met: 1 μM of compound used as inhibitor
Method in brief: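 ELISA kinase-kit format, run in duplicate. Met positive-control enzyme (10 μL of 0.1 unit/μL) goes into wells on ice, with kinase assay buffer containing the test compound. Kinase reaction buffer starts the reaction, 60 min at 30 °C. After washing, HRP-conjugated detection antibody PY-39 is added for 60 min at room temperature, then substrate reagent for 5–15 min, then stop solution. Absorbance is read at 450/540 nm within 30 min.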

EGFR WT = EGFR WT (Homo sapiens, UniProt P00533); assay: Anti-protein kinase activity, EGFR WT; format: biochemical; conditions: for IC50: read-out: Anti-protein kinase activity (IC50) EGFR WT
EGFR L858R = EGFR L858R (Homo sapiens, UniProt P00533, L858R); assay: Anti-protein kinase activity, EGFR L858R; format: biochemical; conditions: read-out: Anti-protein kinase activity (IC50) EGFR L858R
EGFR T790M /L858R = EGFR T790M /L858R (Homo sapiens, UniProt P00533, L858R/T790M); assay: Anti-protein kinase activity, EGFR T790M/L858R; format: biochemical; conditions: read-out: Anti-protein kinase activity (IC50) EGFR T790M /L858R
Abl WT = Abl WT (Homo sapiens, UniProt P00519); assay: Anti-protein kinase activity, Abl WT; format: biochemical; conditions: read-out: Anti-protein kinase activity (IC50) Abl WT
Abl T315I = Abl T315I (Homo sapiens, UniProt P00519, T315I); assay: Anti-protein kinase activity, Abl T315I; format: biochemical; conditions: read-out: Anti-protein kinase activity (IC50) Abl T315I
FLT1 = FLT1 (Homo sapiens, UniProt P17948); assay: Anti-protein kinase activity, FLT1; format: biochemical; conditions: read-out: Anti-protein kinase activity (IC50) FLT1
Solubility in water = format: physicochemical

c-Met, sequence (P08581 25-1390): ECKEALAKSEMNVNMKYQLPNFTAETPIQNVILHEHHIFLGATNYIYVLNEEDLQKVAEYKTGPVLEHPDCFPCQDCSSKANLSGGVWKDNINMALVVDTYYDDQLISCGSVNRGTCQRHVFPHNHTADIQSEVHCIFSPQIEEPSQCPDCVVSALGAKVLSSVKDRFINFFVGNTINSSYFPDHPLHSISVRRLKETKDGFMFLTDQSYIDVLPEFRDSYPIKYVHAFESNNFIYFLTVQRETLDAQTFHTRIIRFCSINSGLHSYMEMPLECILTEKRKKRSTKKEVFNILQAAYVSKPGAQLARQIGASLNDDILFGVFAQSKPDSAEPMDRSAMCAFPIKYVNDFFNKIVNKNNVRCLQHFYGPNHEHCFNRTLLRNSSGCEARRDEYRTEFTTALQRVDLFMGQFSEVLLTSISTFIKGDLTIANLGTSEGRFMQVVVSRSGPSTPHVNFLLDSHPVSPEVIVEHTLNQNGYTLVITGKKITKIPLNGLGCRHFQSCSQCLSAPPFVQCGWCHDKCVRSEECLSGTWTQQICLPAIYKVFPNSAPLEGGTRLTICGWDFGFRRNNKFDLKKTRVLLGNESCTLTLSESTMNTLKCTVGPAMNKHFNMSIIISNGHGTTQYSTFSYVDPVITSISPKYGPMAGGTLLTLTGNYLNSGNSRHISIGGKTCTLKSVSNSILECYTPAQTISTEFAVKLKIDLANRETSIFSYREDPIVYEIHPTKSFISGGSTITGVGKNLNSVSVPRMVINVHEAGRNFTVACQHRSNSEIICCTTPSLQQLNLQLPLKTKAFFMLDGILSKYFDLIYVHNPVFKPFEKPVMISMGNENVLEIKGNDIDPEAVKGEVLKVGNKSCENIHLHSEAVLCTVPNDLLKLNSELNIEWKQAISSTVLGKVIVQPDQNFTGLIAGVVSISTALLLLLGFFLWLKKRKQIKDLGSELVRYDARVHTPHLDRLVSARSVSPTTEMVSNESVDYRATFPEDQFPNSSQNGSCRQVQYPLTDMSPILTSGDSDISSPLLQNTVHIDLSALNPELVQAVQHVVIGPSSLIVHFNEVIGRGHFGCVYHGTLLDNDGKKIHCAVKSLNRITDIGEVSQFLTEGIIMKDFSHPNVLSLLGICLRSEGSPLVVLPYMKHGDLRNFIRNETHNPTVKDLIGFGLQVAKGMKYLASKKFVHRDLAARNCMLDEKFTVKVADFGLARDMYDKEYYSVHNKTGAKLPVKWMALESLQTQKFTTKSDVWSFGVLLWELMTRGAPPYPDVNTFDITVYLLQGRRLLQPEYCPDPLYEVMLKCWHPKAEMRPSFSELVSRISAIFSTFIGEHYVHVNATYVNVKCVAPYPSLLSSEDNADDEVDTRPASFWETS
FLT1, sequence (P17948 27-1338): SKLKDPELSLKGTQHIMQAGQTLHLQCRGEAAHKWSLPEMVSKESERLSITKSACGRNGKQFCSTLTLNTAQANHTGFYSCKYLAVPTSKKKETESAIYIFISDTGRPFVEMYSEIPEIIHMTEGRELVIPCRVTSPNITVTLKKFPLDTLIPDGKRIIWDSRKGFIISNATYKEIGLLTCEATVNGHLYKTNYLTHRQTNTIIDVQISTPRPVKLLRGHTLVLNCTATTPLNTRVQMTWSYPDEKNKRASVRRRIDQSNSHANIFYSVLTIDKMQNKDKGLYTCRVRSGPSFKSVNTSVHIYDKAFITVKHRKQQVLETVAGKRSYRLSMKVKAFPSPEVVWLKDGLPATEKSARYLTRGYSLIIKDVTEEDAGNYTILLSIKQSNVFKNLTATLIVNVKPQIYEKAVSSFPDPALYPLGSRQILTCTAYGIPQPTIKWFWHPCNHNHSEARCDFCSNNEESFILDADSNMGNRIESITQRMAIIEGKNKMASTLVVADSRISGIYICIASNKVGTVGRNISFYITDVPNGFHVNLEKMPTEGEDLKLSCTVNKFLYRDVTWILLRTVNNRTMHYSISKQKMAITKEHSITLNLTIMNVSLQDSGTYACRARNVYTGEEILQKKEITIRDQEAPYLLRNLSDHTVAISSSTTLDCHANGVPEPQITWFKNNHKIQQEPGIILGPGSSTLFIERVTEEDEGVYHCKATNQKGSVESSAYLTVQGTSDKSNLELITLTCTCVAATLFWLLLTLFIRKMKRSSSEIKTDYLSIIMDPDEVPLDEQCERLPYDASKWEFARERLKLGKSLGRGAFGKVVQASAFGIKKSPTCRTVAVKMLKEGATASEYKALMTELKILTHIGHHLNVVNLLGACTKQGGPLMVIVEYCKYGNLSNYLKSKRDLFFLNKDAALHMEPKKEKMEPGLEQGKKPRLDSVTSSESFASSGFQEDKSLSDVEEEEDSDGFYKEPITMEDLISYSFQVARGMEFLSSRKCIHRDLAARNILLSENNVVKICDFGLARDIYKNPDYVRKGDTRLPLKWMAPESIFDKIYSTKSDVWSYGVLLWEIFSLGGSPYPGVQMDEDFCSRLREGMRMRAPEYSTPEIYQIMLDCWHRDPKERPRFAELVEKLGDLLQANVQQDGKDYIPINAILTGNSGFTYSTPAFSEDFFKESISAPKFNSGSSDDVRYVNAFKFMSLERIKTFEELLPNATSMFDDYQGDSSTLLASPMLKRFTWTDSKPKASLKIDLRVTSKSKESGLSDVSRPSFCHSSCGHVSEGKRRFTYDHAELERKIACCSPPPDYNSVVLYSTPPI

| Compound | inhibitory activity as tyrosine kinases inhibitor (tyrosine kinases) | IC50 (c-Met) [nM] | IC50 (EGFR WT) [nM] | IC50 (EGFR L858R) [nM] | IC50 (EGFR T790M /L858R) [nM] | IC50 (Abl WT) [nM] | IC50 (Abl T315I) [nM] | IC50 (FLT1) [nM] | solubility in water (Solubility in water) | percentage of inactivated c-Met (c-Met) [%] | inhibition of EGFR WT (in words) (EGFR WT) | percentage of inactivated EGFR WT (EGFR WT; 1 μM of compound used as inhibitor) [%] | anti-c-Met activity (in words) (c-Met) |
| --- | --- | --- | --- | --- | --- | --- | --- | --- | --- | --- | --- | --- | --- |
| 2,6-di(thiazol-4-yl)pyridinophane [compound 5] | didn’t show any inhibitory activity | – | – | – | – | – | – | – | – | – | – | – | – |
| 2,15-Diaza-2,15-diheptanoyl[3.3](2,2’)(4,4’-bithiazolophane) [compound 3] | – | > 1000 | > 1000 | > 1000 | > 1000 | > 1000 | > 1000 | > 1000 | only slightly soluble in water | – | – | – | – |
| 2,15-diaza-2,15-bis(tert-butoxycarbonyl)[3.3](2,2’)(4,4’-bithiazolophane) [compound 1] | – | 603 | > 1000 | > 1000 | > 1000 | > 1000 | > 1000 | > 1000 | only slightly soluble in water | 59 | partial inhibition | 44 | – |
| 2,15-diaza[3.3](2,2’)(4,4’-bithiazolophanium) dichloride [compound 2] | – | > 1000 | > 1000 | > 1000 | > 1000 | > 1000 | > 1000 | > 1000 | almost freely soluble in water | 33 | – | – | showed anti-c-Met activity |
| CC(C)COC(=O)N1Cc2nc(cs2)-c2csc(n2)CN(C(=O)OCC(C)C)Cc2nc(cs2)-c2csc(n2)C1 [compound 4, 2,15-Bis(isobutoxycarbonyl)-2,15-diaza[3.3](2,2’)(4,4’-bithiazolophane)] | – | > 1000 | > 1000 | > 1000 | > 1000 | > 1000 | > 1000 | > 1000 | only slightly soluble in water | 5 | – | – | showed anti-c-Met activity |
